Data published in ChEMBL document CHEMBL3616446, “Structure activity optimization of 6H-pyrrolo[2,3-e][1,2,4]triazolo[4,3-a]pyrazines as Jak1 kinase inhibitors” (Bioorg Med Chem Lett, 2015).

Tests used:
[1] = test system: UT7; assay: Selectivity ratio for inhibition of JAK2 in human UT7 cells to inhibition of JAK1 in human TF1 cells; format: cell-based
Summary of the method: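 Cell-based pSTAT read-outs. Jak1: IL-6-stimulated pSTAT3 in TF-1 cells. Jak2: Epo-stimulated pSTAT5 in UT-7 cells. Full-length endogenous Jak at cellular ATP levels. Run in 96-well format, some in 384-well. Ratio = Jak2 cellular value / Jak1 cellular value.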

[2] = Metabolic stability in Sprague-Dawley rat microsomes assessed as compound remaining at 1 uM measured at 25 mins; format: ADME, Microsome; details: read-out: Stability
Summary of the method: (§1)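 Microsomes at 0.25 mg protein with 1 mM NADPH and 1 µM compound, incubated 25 min at 37 °C; % parent remaining at 25 min. Rat: pooled male SD microsomes. Human: pooled male/female microsomes.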

[3] = Metabolic stability in human microsomes assessed as compound remaining at 1 uM measured at 25 mins; format: ADME, Microsome; details: read-out: Stability; summary of the method: as §1
[4] = Plasma clearance in Sprague-Dawley rat at 5 mg/kg, iv; format: ADME, organism-based
[5] = AUC (0 to infinity) in Sprague-Dawley rat at 10 mg/kg, po; format: ADME, organism-based; set-up: dose 10 mg/kg, time infinity, route oral; details: in vivo
[6] = Cmax in Sprague-Dawley rat at 10 mg/kg, po; format: ADME, organism-based; set-up: dose 10 mg/kg, route oral; details: in vivo
[7] = Oral bioavailability in Sprague-Dawley rat at 10 mg/kg; format: ADME, organism-based; details: in vivo
[8] = test system: Rattus norvegicus; assay: Antiinflammatory activity in Lewis rat assessed as inhibition of concanavalin A-induced IFNgamma production administered 30 mins prior to concanavalin A challenge measured at 4 hrs by ELISA; format: functional; set-up: concentration or dose not given beside the values

| SMILES | remaining at 25 min, 1 µM [2] [%] | remaining at 25 min, 1 µM [3] [%] | clearance [4] [mL/min/kg] | AUC(0-inf) [5] [ng·h/mL] | Cmax [6] [ng/mL] | bioavailability [7] [%] | Selectivity ratio [1] | inhibition (INH) [8] [%] |
| --- | --- | --- | --- | --- | --- | --- | --- | --- |
| O=S(=O)(N[C@H]1CC[C@@H](c2nnc3cnc4[nH]ccc4n23)C1)C1CCCCC1 |  |  |  |  |  |  | > 75 |  |
| CCCS(=O)(=O)N[C@H]1CC[C@@H](c2nnc3cnc4[nH]ccc4n23)C1 |  |  |  |  |  |  | > 20 |  |
| O=S(=O)(N[C@]12CC[C@](c3nnc4cnc5[nH]ccc5n43)(CC1)CC2)C1CC1 |  |  | 51.7 | 410 | 60 | 13 | 225 | 31 |
| O=S(=O)(N[C@@H]1CCC[C@@H](c2nnc3cnc4[nH]ccc4n23)C1)C1CC1 (racemic) |  |  |  |  |  |  | > 10 |  |
| CS(=O)(=O)N[C@H]1CC[C@@H](c2nnc3cnc4[nH]ccc4n23)C1 |  |  |  |  |  |  | 34 |  |
| COc1ccc(S(=O)(=O)N[C@H]2CC[C@@H](c3nnc4cnc5[nH]ccc5n34)C2)cc1 | 61 | 35 |  |  |  |  | 26 |  |
| O=S(=O)(N[C@H]1CC[C@H](c2nnc3cnc4[nH]ccc4n32)CC1)C1CC1 |  |  |  |  |  |  | > 20 |  |

More lines, main results first:

| remaining at 25 min, 1 µM [2] [%] | remaining at 25 min, 1 µM [3] [%] | clearance [4] [mL/min/kg] | AUC(0-inf) [5] [ng·h/mL] | Cmax [6] [ng/mL] | bioavailability [7] [%] | SMILES | Selectivity ratio [1] | inhibition (INH) [8] [%] |
| --- | --- | --- | --- | --- | --- | --- | --- | --- |
| 98 | 100 | 48.3 | 1100 | 230 | 29 | O=S(=O)(N[C@H]1CC[C@@H](c2nnc3cnc4[nH]ccc4n23)C1)C1CC1 | 17 | 55 |
| 100 |  |  |  |  |  | CCS(=O)(=O)N[C@H]1CC[C@@H](c2nnc3cnc4[nH]ccc4n23)C1 | 101 |  |
| 68 | 90 |  |  |  |  | O=S(=O)(N[C@H]1CC[C@@H](c2nnc3cnc4[nH]ccc4n23)C1)C1CCCC1 | 100 |  |
|  |  |  | 280 | 170 |  | c1cc2c(ncc3nnc(C4CCCCC4)n32)[nH]1 |  |  |
|  |  |  | 50 | 10 |  | O=S(=O)(N[C@H]1CCC[C@@H](c2nnc3cnc4[nH]ccc4n23)C1)C1CC1 (racemic) | 9 | 0 |
| 80 | 85 | 41.7 | 860 | 310 | 32 | O=S(=O)(N[C@H]1CC[C@@H](c2nnc3cnc4[nH]ccc4n23)C1)C1CCC1 | 227 | 40 |
| 6 | 8 |  |  |  |  | O=S(=O)(N[C@H]1CC[C@@H](c2nnc3cnc4[nH]ccc4n23)C1)c1cccc(Cl)c1 | 54 |  |
| 31 | 42 |  |  |  |  | O=S(=O)(N[C@H]1CC[C@@H](c2nnc3cnc4[nH]ccc4n23)C1)c1ccccc1 | 34 |  |
